Laboratory results taken from ChEMBL document CHEMBL3098111, “Discovery of 2,5-diarylnicotinamides as selective orexin-2 receptor antagonists (2-SORAs)” (Bioorg Med Chem Lett, 2013).
Activity calls are given as the source filed them. The calls are words filed in the database; no cut-off is given here.

Experiments:
[1] = molecular target: GABA-A receptor; alpha-1/beta-3/gamma-2 (Homo sapiens) (UniProt P14867+P18507+P28472); assay: Inhibition of human GABA alpha1beta3gamma2 receptor muscimol binding site at 10 uM relative to control; assay type: protein-complex assay
[2] = molecular target: D(4) dopamine receptor (Homo sapiens) (UniProt P21917); assay: Inhibition of human dopamine D4.4 receptor at 10 uM relative to control
D(3) dopamine receptor = D(3) dopamine receptor (Homo sapiens, UniProt P35462); assay: Inhibition of human dopamine D3 receptor at 0.1 uM relative to control
Chain of D(3) dopamine receptor (P35462 whole entry): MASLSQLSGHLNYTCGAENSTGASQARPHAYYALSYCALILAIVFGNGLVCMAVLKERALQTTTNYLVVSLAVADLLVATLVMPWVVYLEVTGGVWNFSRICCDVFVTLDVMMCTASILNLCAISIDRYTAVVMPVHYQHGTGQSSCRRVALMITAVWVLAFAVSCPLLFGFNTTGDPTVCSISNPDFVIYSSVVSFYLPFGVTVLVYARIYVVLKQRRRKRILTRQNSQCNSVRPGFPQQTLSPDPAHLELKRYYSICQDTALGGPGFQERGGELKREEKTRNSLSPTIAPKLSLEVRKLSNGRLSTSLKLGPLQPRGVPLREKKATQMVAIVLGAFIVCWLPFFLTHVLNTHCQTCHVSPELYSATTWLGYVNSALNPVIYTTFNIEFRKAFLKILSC

[3] = molecular target: D(1A) dopamine receptor (Homo sapiens) (UniProt P21728); assay: Inhibition of human dopamine D1 receptor at 10 uM relative to control
Chain of D(1A) dopamine receptor (Homo sapiens) (P21728 whole entry): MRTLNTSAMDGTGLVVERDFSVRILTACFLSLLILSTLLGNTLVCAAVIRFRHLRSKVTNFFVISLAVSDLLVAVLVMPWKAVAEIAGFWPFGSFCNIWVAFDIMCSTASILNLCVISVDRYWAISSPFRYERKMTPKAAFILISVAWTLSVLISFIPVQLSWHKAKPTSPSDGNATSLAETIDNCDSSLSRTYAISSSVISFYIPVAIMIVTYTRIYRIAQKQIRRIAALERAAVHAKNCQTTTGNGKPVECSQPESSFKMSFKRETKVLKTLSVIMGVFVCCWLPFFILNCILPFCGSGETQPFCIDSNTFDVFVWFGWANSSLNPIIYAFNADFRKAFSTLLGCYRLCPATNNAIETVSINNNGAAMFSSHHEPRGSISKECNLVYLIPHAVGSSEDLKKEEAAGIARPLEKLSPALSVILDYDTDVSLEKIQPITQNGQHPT

[4] = molecular target: Gastrin/cholecystokinin type B receptor (Homo sapiens) (UniProt P32239); assay: Inhibition of human CCKB receptor at 10 uM relative to control
[5] = molecular target: C-C chemokine receptor type 1 (Homo sapiens) (UniProt P32246); assay: Inhibition of human CCR1 at 10 uM relative to control
Chain of C-C chemokine receptor type 1 (Homo sapiens) (P32246 whole entry): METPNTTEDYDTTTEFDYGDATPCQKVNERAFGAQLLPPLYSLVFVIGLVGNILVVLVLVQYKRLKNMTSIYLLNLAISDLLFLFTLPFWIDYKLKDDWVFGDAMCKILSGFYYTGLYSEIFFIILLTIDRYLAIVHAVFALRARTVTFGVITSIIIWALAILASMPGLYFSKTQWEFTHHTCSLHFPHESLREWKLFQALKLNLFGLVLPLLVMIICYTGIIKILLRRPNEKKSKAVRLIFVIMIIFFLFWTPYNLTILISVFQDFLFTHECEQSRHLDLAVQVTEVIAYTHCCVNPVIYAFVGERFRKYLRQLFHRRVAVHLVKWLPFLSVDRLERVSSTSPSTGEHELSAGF

[6] = molecular target: Cannabinoid receptor 2 (Homo sapiens) (UniProt P34972); assay: Inhibition of human CB2 receptor at 10 uM relative to control
Chain of Cannabinoid receptor 2 (Homo sapiens) (P34972 whole entry): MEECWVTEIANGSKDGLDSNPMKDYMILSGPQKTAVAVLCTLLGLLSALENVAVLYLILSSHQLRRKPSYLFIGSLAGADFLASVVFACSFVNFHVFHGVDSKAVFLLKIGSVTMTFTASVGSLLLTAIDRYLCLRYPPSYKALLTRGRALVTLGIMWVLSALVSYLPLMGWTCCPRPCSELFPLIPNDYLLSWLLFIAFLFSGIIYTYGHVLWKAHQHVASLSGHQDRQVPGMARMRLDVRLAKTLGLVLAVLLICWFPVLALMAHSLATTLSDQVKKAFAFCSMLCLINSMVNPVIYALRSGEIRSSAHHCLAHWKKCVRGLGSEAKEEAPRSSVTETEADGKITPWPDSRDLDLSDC

[7] = molecular target: B2 bradykinin receptor (Homo sapiens) (UniProt P30411); assay: Inhibition of human bradykinin B2 receptor at 10 uM relative to control
[8] = molecular target: Beta-3 adrenergic receptor (Homo sapiens) (UniProt P13945); assay: Inhibition of human beta3 adrenergic receptor at 10 uM relative to control
Chain of Beta-3 adrenergic receptor (Homo sapiens) (P13945 whole entry, looked up): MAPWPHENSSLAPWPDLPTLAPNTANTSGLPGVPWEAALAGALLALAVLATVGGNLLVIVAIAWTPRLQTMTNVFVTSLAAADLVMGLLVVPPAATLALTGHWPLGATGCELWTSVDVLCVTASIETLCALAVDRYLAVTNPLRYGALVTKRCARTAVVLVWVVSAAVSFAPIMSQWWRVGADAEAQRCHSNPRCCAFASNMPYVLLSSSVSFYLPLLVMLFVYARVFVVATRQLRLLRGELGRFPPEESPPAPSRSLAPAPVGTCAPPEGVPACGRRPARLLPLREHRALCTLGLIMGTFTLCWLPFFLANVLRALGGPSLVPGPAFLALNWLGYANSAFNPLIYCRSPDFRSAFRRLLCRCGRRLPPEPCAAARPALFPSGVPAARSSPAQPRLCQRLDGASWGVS

[9] = molecular target: Alpha-2C adrenergic receptor (Homo sapiens) (UniProt P18825); assay: Inhibition of human alpha2C adrenergic receptor at 10 uM relative to control
[10] = molecular target: Tyrosine-protein phosphatase non-receptor type 1 (Homo sapiens) (UniProt P18031); assay: Inhibition of human PTP1B at 10 uM relative to control
Chain of Tyrosine-protein phosphatase non-receptor type 1 (Homo sapiens) (P18031 whole entry): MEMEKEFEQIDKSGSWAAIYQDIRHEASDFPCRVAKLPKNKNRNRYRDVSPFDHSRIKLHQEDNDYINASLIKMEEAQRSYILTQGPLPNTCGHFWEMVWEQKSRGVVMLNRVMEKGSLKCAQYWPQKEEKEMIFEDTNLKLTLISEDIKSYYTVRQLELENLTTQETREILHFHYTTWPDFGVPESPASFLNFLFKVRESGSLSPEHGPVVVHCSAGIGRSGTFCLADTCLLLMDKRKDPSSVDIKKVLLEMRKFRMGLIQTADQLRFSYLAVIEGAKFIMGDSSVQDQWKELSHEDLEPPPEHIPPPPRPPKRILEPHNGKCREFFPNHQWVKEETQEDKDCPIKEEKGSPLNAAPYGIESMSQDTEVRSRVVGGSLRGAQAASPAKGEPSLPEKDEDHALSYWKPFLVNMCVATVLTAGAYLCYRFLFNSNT

Bos taurus [11] = organism: Bos taurus; assay: Inhibition of bovine PKA at 100 uM relative to control
Bos taurus [12] = organism: Bos taurus; assay: Inhibition of bovine PDE6 at 100 uM relative to control
[13] = molecular target: cGMP-specific 3',5'-cyclic phosphodiesterase (Homo sapiens) (UniProt O76074); assay: Inhibition of human PDE5 at 100 uM relative to control
[14] = molecular target: Phosphodiesterase 4 (Homo sapiens) (UniProt P27815+Q08499+Q07343+Q08493); assay: Inhibition of human PDE4 at 100 uM relative to control; assay type: protein assay
[15] = molecular target: Neutrophil elastase (Homo sapiens) (UniProt P08246); assay: Inhibition of human neutrophil elastase 2 at 30 uM relative to control
[16] = molecular target: 5-hydroxytryptamine receptor 2B (Homo sapiens, UniProt P41595); assay: Inhibition of human 5-HT2B receptor at 1 uM relative to control
Chain of 5-hydroxytryptamine receptor 2B (P41595 whole entry): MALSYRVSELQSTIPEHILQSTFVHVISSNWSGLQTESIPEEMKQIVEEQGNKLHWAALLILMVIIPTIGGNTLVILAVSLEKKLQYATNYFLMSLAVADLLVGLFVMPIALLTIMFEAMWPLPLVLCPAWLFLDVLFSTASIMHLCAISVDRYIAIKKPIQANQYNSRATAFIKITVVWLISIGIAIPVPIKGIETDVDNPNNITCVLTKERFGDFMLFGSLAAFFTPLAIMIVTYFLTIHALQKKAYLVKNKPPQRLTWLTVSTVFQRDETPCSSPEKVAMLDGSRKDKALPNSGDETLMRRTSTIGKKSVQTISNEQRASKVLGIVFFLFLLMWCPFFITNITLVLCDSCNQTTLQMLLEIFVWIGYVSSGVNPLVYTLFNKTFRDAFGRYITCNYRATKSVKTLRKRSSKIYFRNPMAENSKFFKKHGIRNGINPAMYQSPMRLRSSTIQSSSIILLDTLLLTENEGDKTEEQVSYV

Cavia porcellus [17] = organism: Cavia porcellus; assay: Inhibition of guinea pig adenosine transporter at 10 uM relative to control
Rattus norvegicus [18] = assay: Antiinsomnic activity in rat EEG model assessed as increase in delta sleep time at 15 mg/kg, po; assay type: functional, organism-based; design: dose 15 mg/kg
Summary of the method: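 Rats with EEG telemetry given 15 mg/kg orally during their active period, vehicle 20% Vitamin E TPGS in water. Sleep architecture (active wake, light sleep, delta and REM sleep) scored from EEG.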

Homo sapiens [19] = organism: Homo sapiens; assay: Selectivity ratio of Ki for human orexin-1 receptor to Ki for human orexin-2 receptor
Summary of the method: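 Radioligand binding: a high-affinity radioligand was bound to membranes from human cells overexpressing OX1R or OX2R, and inhibition of that binding was measured and expressed as Ki. The ratio is the OX1R Ki divided by the OX2R Ki.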

Oryctolagus cuniculus [20] = organism: Oryctolagus cuniculus; assay: Inhibition of rabbit monoamine transporter at 0.1 uM relative to control
Oryctolagus cuniculus [21] = organism: Oryctolagus cuniculus; assay: Inhibition of rabbit monoamine transporter at 1 uM relative to control
Rattus norvegicus [22] = organism: Rattus norvegicus; assay: Inhibition of rat GABA transporter at 10 uM relative to control
Cavia porcellus [23] = organism: Cavia porcellus; assay: Inhibition of guinea pig adenosine transporter at 10 nM relative to control
[24] = molecular target: 5-hydroxytryptamine receptor 6 (Homo sapiens) (UniProt P50406); assay: Inhibition of human 5-HT6 receptor at 10 uM relative to control
[25] = molecular target: T1, 5-hydroxytryptamine receptor 1A (Homo sapiens) (UniProt P08908); assay: Inhibition of human 5-HT1A receptor at 0.1 uM relative to control
T1 sequence (whole entry): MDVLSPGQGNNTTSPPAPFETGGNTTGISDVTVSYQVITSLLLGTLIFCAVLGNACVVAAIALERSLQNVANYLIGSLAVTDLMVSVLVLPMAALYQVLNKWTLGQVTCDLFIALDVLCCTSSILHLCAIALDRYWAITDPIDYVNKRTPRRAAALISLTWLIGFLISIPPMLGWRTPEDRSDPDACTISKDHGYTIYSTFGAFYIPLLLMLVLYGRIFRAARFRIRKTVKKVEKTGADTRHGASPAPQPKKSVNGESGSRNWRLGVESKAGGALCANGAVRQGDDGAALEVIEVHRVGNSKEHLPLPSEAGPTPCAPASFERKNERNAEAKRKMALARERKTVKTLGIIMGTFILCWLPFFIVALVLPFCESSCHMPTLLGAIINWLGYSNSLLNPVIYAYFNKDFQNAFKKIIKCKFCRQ

[26] = molecular target: Thromboxane A2 receptor (Homo sapiens) (UniProt P21731); assay: Inhibition of human thromboxane A2 receptor at 10 uM relative to control
Chain of Thromboxane A2 receptor (Homo sapiens) (P21731 whole entry): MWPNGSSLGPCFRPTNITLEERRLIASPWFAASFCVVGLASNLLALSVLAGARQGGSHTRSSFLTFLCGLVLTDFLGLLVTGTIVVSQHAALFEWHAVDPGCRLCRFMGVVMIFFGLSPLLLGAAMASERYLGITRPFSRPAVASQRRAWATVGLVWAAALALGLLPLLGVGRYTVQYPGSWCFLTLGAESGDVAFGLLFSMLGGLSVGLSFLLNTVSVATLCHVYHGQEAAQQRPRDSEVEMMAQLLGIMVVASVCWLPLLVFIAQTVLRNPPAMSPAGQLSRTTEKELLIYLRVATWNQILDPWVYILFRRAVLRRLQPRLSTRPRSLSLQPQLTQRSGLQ

[27] = molecular target: Prostaglandin D2 receptor (Homo sapiens) (UniProt Q13258); assay: Inhibition of human prostanoid DP receptor at 10 uM relative to control
Chain of Prostaglandin D2 receptor (Homo sapiens) (Q13258 whole entry): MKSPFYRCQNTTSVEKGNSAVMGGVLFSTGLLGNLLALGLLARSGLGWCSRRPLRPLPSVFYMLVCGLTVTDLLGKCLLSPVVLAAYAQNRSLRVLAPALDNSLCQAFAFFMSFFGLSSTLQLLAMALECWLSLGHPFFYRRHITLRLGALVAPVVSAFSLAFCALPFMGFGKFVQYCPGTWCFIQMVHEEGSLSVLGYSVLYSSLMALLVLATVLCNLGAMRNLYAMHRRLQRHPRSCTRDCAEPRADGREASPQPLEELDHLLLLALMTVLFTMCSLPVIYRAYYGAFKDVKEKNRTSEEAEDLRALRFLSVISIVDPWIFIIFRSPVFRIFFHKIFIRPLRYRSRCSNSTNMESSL

[28] = molecular target: Peroxisome proliferator-activated receptor alpha (Homo sapiens) (UniProt Q07869); assay: Inhibition of human PPARalpha at 10 uM relative to control
Homo sapiens [29] = organism: Homo sapiens; assay: Inhibition of human nicotinic acetylcholine receptor at 10 uM relative to control
[30] = molecular target: Neurotensin receptor type 1 (Homo sapiens) (UniProt P30989); assay: Inhibition of human NT1 receptor at 10 uM relative to control
Chain of Neurotensin receptor type 1 (Homo sapiens) (P30989 whole entry): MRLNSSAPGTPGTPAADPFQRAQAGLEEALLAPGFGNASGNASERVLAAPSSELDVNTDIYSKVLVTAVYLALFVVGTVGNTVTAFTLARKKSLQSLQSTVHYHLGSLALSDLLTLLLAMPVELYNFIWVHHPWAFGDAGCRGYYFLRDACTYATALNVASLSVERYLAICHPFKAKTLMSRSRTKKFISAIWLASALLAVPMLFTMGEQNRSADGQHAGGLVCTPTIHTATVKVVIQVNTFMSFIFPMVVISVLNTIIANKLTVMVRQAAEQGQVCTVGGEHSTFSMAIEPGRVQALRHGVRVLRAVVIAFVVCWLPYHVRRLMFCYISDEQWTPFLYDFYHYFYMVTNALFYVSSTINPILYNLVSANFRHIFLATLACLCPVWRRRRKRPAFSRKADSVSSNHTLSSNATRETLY

[31] = molecular target: Muscarinic acetylcholine receptor M2 (Homo sapiens) (UniProt P08172); assay: Inhibition of human muscarinic M2 receptor at 10 uM relative to control
Chain of Muscarinic acetylcholine receptor M2 (Homo sapiens) (P08172 whole entry): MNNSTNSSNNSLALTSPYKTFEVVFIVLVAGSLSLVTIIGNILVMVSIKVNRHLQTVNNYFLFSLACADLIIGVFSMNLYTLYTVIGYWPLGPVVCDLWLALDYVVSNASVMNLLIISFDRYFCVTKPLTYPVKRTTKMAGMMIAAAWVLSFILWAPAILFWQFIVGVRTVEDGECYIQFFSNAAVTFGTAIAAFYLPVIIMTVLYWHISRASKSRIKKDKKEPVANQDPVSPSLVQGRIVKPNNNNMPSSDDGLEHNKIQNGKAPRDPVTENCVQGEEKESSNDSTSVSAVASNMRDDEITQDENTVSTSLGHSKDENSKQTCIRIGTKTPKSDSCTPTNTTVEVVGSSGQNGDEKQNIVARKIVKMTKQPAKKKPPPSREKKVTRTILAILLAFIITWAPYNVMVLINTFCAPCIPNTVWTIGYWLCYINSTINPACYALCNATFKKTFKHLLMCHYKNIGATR

[32] = molecular target: Histamine H4 receptor (Homo sapiens) (UniProt Q9H3N8); assay: Inhibition of human histamine H4 receptor at 10 uM relative to control
[33] = molecular target: Histamine H3 receptor (Homo sapiens) (UniProt Q9Y5N1); assay: Inhibition of human histamine H3 receptor at 10 uM relative to control
Chain of Histamine H3 receptor (Homo sapiens) (Q9Y5N1 whole entry): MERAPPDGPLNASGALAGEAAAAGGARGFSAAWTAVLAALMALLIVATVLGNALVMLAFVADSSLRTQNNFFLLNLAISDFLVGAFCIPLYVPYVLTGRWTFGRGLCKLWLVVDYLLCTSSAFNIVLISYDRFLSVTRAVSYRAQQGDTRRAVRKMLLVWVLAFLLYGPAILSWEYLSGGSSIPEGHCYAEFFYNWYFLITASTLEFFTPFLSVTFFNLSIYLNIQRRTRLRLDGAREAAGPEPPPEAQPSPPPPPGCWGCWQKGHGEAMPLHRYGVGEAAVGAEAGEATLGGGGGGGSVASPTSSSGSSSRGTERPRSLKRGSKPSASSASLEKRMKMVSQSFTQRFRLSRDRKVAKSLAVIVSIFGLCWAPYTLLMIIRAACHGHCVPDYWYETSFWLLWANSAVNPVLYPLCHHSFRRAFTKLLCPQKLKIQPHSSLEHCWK

[34] = molecular target: Glutamate NMDA receptor (Rattus norvegicus) (UniProt P35439+Q00959+Q00960+Q00961+Q62645+Q8VHN2+Q9R1M7); assay: Inhibition of rat NMDA receptor agonist binding site at 10 uM relative to control; assay type: protein-complex assay
[35] = molecular target: GABA-A receptor; alpha-5/beta-3/gamma-2 (Homo sapiens) (UniProt P18507+P28472+P31644); assay: Inhibition of human GABA alpha5beta3gamma2 receptor muscimol binding site at 10 uM relative to control; assay type: protein-complex assay

inhibition [1]: 39%
inhibition [2]: 3%
inhibition (D(3) dopamine receptor): 3%
inhibition [3]: 2%
inhibition [4]: -4%
inhibition [5]: 21%
inhibition [6]: 2%
inhibition [7]: -10%
inhibition [8]: 24%
inhibition [9]: 5%
inhibition [10]: 1%
inhibition (Bos taurus [11]): -7%
inhibition (Bos taurus [12]): 16%
inhibition [13]: -8%
inhibition [14]: 5%
inhibition [15]: -2%
inhibition [16]: 52%
inhibition (Cavia porcellus [17]): 69%
Ratio Ki (Homo sapiens [19]): 1350
inhibition (Oryctolagus cuniculus [20]): 7%
inhibition (Oryctolagus cuniculus [21]): 20%
inhibition (Rattus norvegicus [22]): 3%
inhibition (Cavia porcellus [23]): 2%
inhibition [24]: -8%
inhibition [25]: 10%
inhibition [26]: 17%
inhibition [27]: 16%
inhibition [28]: 5%
inhibition (Homo sapiens [29]): -1%
inhibition [30]: 21%
inhibition [31]: -8%
inhibition [32]: 9%
inhibition [33]: -3%
inhibition [34]: 1%
inhibition [35]: 14%
Compound: COc1ccc(CNC(=O)c2cc(-c3cc(Cl)cc(Cl)c3)cnc2-c2cccnc2)cc1OC
Activity (Rattus norvegicus [18]): Active
